This note sets out measurements from ChEMBL document CHEMBL3352307, “Bioactive anthraquinone derivatives from the mangrove-derived fungus Stemphylium sp. 33231” (J Nat Prod, 2014).

Values after ≈ are worked out from the molar mass of the structure shown.

For one assay, the system named is A549. Description: Cytotoxic activity against human A549 cells by MTT assay. Type of assay: functional, cell-based. The gist of the method:
(§1)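 MTT viability read-out on mouse melanoma B16F10 and human lung adenocarcinoma A549 lines, with epirubicin as positive control. Activity is given as IC50.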
(Formazan colour is commonly taken as a measure of viable cells.)

Another assay relates to Escherichia coli. The assay is described as follows: Antimicrobial activity against Escherichia coli ATCC 25922 by broth dilution assay. The class given is functional. The gist of the method: (§2)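 Conventional broth dilution run on the seven terrestrial pathogenic bacterial strains, with ciprofloxacin as positive control.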
In general terms: Broth dilution looks for growth in wells or tubes with falling amounts of substance.

Another assay relates to Staphylococcus. The assay is described as follows: Antimicrobial activity against Staphylococcus albus ATCC 8799 by broth dilution assay. Type of assay: functional. The gist of the method: as §2
In the next assay the test system is Bacillus cereus. Description: Antimicrobial activity against Bacillus cereus ATCC 14579 by broth dilution assay. Type of assay: functional. The essentials:
as §2

The test system of a further assay is Kocuria rhizophila. Description: Antimicrobial activity against Kocuria rhizophila ATCC 9341 by broth dilution assay. Type of assay: functional. The essentials: as §2
Another assay relates to Staphylococcus aureus. Description: Antimicrobial activity against Staphylococcus aureus ATCC 6538 by broth dilution assay. Type of assay: functional. The essentials: as §2
The nature of assay [1]: Cytotoxic activity against mouse B16F10 cells by MTT assay. Conditions: B16-F10. Type of assay: functional, cell-based. The essentials: as §1
Another assay concerns Micrococcus. Description: Antimicrobial activity against Micrococcus tetragenus ATCC 13623 by broth dilution assay. Type of assay: functional. The gist of the method:
as §2

Another assay has as its system Bacillus subtilis. The assay is described as follows: Antimicrobial activity against Bacillus subtilis ATCC 6633 by broth dilution assay. The class given is functional. The gist of the method: as §2
Where [2] appears, read: Escherichia coli, ATCC 25922, read-out: MIC.
The mark [3] stands for this setting: Staphylococcus, ATCC 8799, read-out: MIC.
The mark [4] stands for this setting: Bacillus cereus, ATCC 14579, read-out: MIC.
Where [5] appears, read: Kocuria rhizophila, ATCC 9341, read-out: MIC.
Where [6] appears, read: Staphylococcus aureus, ATCC 6538, read-out: MIC.
Where [7] appears, read: Micrococcus, ATCC 13623, read-out: MIC.
[8] abbreviates: Bacillus subtilis, ATCC 6633, read-out: MIC.

What is called IC50 is the concentration needed to halve the response being measured. A lower IC50 goes with greater potency in that assay. For orientation: MIC means the lowest concentration that inhibits growth of the organism. For the molecule `COc1cc(O)c2c(c1)C(=O)c1cc(C)c(O)c(-c3c(OC)cc4c(c3O)C(=O)C3=C(C4=O)[C@@H](O)[C@](C)(O)[C@H](O)[C@H]3O)c1C2=O` (single isomer, unassigned; atropisomer 1) [ALTERPORRIOL C], the IC50 (with A549; in [1]) was over 10 µM each time. Moreover, the MIC is over 10 µM in the assay with Escherichia coli (setting [2]); 8.9 µM (≈ 5.51 µg/mL) with Staphylococcus (setting [3]); over 10 µM with Bacillus cereus (setting [4]); over 10 µM in the assay on Kocuria rhizophila (setting [5]); over 10 µM with Staphylococcus aureus (setting [6]); over 10 µM in the assay with Micrococcus (setting [7]). In the assay with Bacillus subtilis (setting [8]), the MIC was over 10 µM.
In the case of `COc1cc(O)c2c(c1)C(=O)[C@@]13O[C@]1(C2=O)[C@H](O)[C@@H](O)[C@@](C)(O)[C@@H]3O`, the IC50 (in the assay with A549; in [1]) was over 10 µM each time. Moreover, the MIC with Escherichia coli (setting [2]) was 9.8 µM (≈ 3.45 µg/mL); in the assay with Staphylococcus (setting [3]), over 10 µM; in the assay with Bacillus cereus (setting [4]), over 10 µM; in the assay on Kocuria rhizophila (setting [5]) it was over 10 µM; in the assay on Staphylococcus aureus (setting [6]) it was over 10 µM; in the assay with Micrococcus (setting [7]) it was over 10 µM. The MIC with Bacillus subtilis (setting [8]) is over 10 µM.
With `COc1cc(O)c2c(c1-c1c(OC)cc(O)c3c1C(=O)c1cc(C)c(O)cc1C3=O)C(=O)C1=C(C2=O)[C@H](O)[C@@H](O)[C@@](C)(O)[C@@H]1O` (single isomer, unassigned; atropisomer 2) [ALTERPORRIOL A/B], the IC50 (in the assay on A549; in assay [1]) was over 10 µM throughout. Besides, the MIC in the assay with Escherichia coli, in the assay with Staphylococcus, against Bacillus cereus, against Kocuria rhizophila, against Staphylococcus aureus and in the assay on Micrococcus was over 10 µM in each case. The molecule also gave an MIC against Bacillus subtilis of over 10 µM.
As to `COc1cc2c(c(O)c1-c1c(OC)cc(O)c3c1C(=O)C1=C(C[C@@H](O)[C@@](C)(O)C1)C3=O)C(=O)C1=C(C[C@](C)(O)[C@H](O)C1)C2=O`, the IC50 (in the assay on A549; in assay [1]) was over 10 µM in each case. Besides, the MIC was over 10 µM in the assay with Escherichia coli (setting [2]); over 10 µM in the assay with Staphylococcus (setting [3]); 8.3 µM (≈ 5.03 µg/mL) in the assay on Bacillus cereus (setting [4]); over 10 µM with Kocuria rhizophila (setting [5]); over 10 µM with Staphylococcus aureus (setting [6]); over 10 µM with Micrococcus (setting [7]). Further, the MIC in the assay with Bacillus subtilis (setting [8]) is over 10 µM.
